# Bioassay records deposited in PubChem BioAssay by The Scripps Research Institute Molecular Screening Center.
# V1R ag counter: V1a receptor agonism, counter-screen for OXTR agonists; P37288; hit rate 0.25% among 320,000; activation, % at 3 µM; CHO-V1R cells, Fluo-8 calcium fluorescence, agonist mode; 0% DMSO, 100% 3 nM vasopressin;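 active means activation above the mean activation of all tested compounds plus 3 SD, per screening run, cut at about 20% in these data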;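 further: signal is peak over basal fluorescence ratio across a 100 second FLIPR read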
# OXTR potentiate: human OXTR potentiation. AID 2445. CHO-OTR cells, Fluo-8 calcium fluorescence, potentiator mode; 0% = oxytocin EC15, 100% = EC100. hit rate 0.061% among 320,000. P30559. activation, % at 3 µM;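 active means activation above that plate's cutoff, the mean activation of tested compounds plus 3 SD, cut at about 6.6% in these data, passing the limit was not always enough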
# Target sequence (P30559 whole entry, looked up): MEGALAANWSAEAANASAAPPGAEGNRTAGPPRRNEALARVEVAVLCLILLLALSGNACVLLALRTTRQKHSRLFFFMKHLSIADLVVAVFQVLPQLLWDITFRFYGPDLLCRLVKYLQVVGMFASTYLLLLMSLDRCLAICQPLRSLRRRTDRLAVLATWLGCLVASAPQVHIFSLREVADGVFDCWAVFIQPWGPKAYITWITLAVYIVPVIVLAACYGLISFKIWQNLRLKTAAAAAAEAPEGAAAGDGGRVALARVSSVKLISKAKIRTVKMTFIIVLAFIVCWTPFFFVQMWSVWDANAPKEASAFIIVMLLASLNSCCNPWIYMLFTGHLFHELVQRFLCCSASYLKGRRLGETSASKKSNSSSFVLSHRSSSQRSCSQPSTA
#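 Assay system: CHO cell line stably expressing human OTR. Reagent: EC15 oxytocin agonist. Dosing: single dose, 3.0 µM nominal final compound concentration. Timing: compound 6 min at room temperature before oxytocin, 100 s read. Signal: kinetic Fluo-8 calcium fluorescence. Controls: oxytocin EC15 low and EC100 high.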
# TAAR1 ag: human TAAR1 agonism. Q96RJ0. CHO RD-HGA16 TAAR1, Fluo-8 calcium fluorescence; vehicle wells 0%, saturating PEA agonist 100%. activation, % at 3 µM. hit rate 0.99% among 360,000. AID 624467;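 active means activation above the mean activation of all test compounds in the run plus 3 SD, cut at about 38% in these data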
#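 Signal – calcium-sensitive Fluo-8 signal, excitation 470-495, emission 515-575 nm · System – RD-HGA16 (CHO) cells co-expressing Gα16 and hTAAR1 · Incubation – 17-24 h seeding, 75 min 37 °C dye, 30 min RT · Compound dosing – 3 µM single concentration · Repeats – no replicates (n 1)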
# TAAR1 antagonist: antagonists of human TAAR1; inhibition, % at 3 µM; AID 624466; hit rate 1.5% among 360,000; CHO RD-HGA16 TAAR1, Fluo-8 calcium fluorescence, antagonist;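 active means inhibition above a per-plate cutoff, the mean inhibition of test compounds on that plate plus 3 SD, cut at about 49% in these data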
#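 Test system – hTAAR1-expressing CHO RD-HGA16 cells, Gα16-coupled · Also added – β-PEA at EC80 concentration, post-compound challenge · Compound – 3 µM, single point · Incubation – dye loading 75 min at 37 °C, then 30 min room temperature · Measured by – Fluo-8 intracellular calcium dye fluorescence, real-time kinetic reads · Benchmarks – vehicle and agonist controls · Replicates – singlicate, one well per test compound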
# OXTR ag: activates the human oxytocin receptor; activation, % at 3 µM; P30559; CHO-OTR cells, Fluo-8 calcium fluorescence; normalized: DMSO 0%, oxytocin 100%; AID 2435; hit rate 0.32% among 320,000;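 active means activation above the mean of all tested compounds plus 3 SD, cutoff set per screening run, cut at about 20% in these data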;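 further: peak over basal fluorescence ratio from a 100 s FLIPR kinetic read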
# Hits are given with their value; n = inactive; x = not tested or not shown. Shown are actives, neighbours in structure and some others; about 2.3% of the full set was active somewhere.
SMILES,V1R ag counter,OXTR potentiate,TAAR1 ag,TAAR1 antagonist,OXTR ag
COc1cc(Nc2cc(C)nc3ncnn23)cc(OC)c1OC,n,n,n,n,n
O=C(NC1CCCCC1)c1ccc(-c2cccc([N+](=O)[O-])c2)o1,n,n,n,n,n
CCOc1ccc(NC(=O)C2CCCN(c3c(CC)c(C)nc4ncnn34)C2)cc1 (centres undefined),n,n,n,n,n
O=C(Nc1ccc(O)cc1)c1ccccc1OCc1ccccc1,x,x,n,n,x
COc1ccc(C(=O)c2sc(Nc3cccc(OC)c3)c(C(=O)Nc3cccc(C)c3C)c2N)cc1,n,n,37.5,n,n
CCOc1ccccc1NC(=O)CSc1nc2[nH]ncc2c(=O)[nH]1,n,n,n,n,n
C[C@H](NC(=O)c1nc[nH]c1C(=O)N[C@@H](C)c1ccccc1)c1ccccc1,n,n,42,54,n
CC(C)(C)OC(=O)[C@H](Cc1ccccc1)NC(=O)c1nc[nH]c1C(=O)NCC(=O)OCc1ccccc1,n,n,n,n,n
O=C(/C=C/c1cccc(Cl)c1)c1ccc([N+](=O)[O-])o1,n,n,57.4,n,n
Cn1ncnc1SCc1cn2cccnc2n1,n,n,n,n,n
O=C(Nc1ccc(C(O)(C(F)(F)F)C(F)(F)F)cc1)c1ccc(Cl)c([N+](=O)[O-])c1,n,n,n,57,n
O=C(NC1CC1)c1cc2c(F)cccc2s1,n,n,n,n,n
CCN(CC)S(=O)(=O)c1ccc(/C=C/C(=O)Nc2ccc(F)cc2F)cc1,n,n,n,n,n
Cc1cc(Nc2ccccc2)nc(N2CCOCC2)n1,n,n,41,n,n
COc1ccc(-c2csc(NC(=S)NC(=O)c3cccs3)n2)cc1OC,x,x,n,49.6,x
COc1ccc(OCC(=O)Nc2cccc(-c3nc4ccccc4o3)c2)cc1,n,n,n,49,n
CCc1ccccc1N(C)S(=O)(=O)c1ccc2[nH]cc(C(=O)N3CCc4ccccc43)c(=O)c2c1,n,n,n,56.7,n
COC(=O)c1cnc(Nc2nc(C(N)Cc3ccc(OC)cc3)cs2)nc1C(F)(F)F (centres undefined),x,x,45,n,x
O=C(CN(Cc1ccco1)C(=O)c1ccc(N2CCCC2=O)cc1)Nc1ccccc1C(F)(F)F,n,n,n,n,n
C=CCNc1cccc2c1S(=O)(=O)N[C@@H](C)CO2,x,x,n,n,x
O=C(Nc1cccc(C(=O)N2CCCC2)c1)C1CCC1,x,x,n,n,x
Cc1nnsc1C(=O)N/N=C/c1ccc2ccccc2c1O,47,n,n,n,67
COc1ccc(N(CC(=O)Nc2ccc3c(c2)OCO3)S(=O)(=O)c2ccccc2)c(OC)c1,n,n,n,56,n
O=C(c1ccc(COc2ccccc2)o1)N1CCN(S(=O)(=O)c2ccccc2Cl)CC1,n,n,n,50.8,n
O=C(c1ccccc1)C12COc3ccccc3C1ON=C2c1ccccc1 (centres undefined),x,x,n,n,x
SMILES,V1R ag counter,OXTR potentiate,TAAR1 ag,TAAR1 antagonist,OXTR ag
CCc1cccc(NC(=O)C2CCN(c3ncnc4sc(C)c(C)c34)CC2)c1,n,n,n,53,n
Cc1nc(N)sc1C(=O)N/N=C/c1ccccc1[N+](=O)[O-],n,n,n,n,n
COc1ccccc1N1C(=O)c2cccc3c(C(=O)O)ccc(c23)C1=O,n,n,n,n,n
COc1ccc(CNC(=O)Nc2nc(C(N)Cc3ccc(C(F)(F)F)cc3)cs2)cc1 (centres undefined),x,x,44,49,x
O=C(Nc1ccncc1)c1ccc2c(c1)S(=O)(=O)c1ccccc1C2=O,n,n,37.9,52.3,n
Cc1ccc(NC(=O)CCNC(=O)Cn2cnc3ccccc3c2=O)cc1F,n,n,n,n,n
COc1ccc(CCCNC(=O)C2(C)Cc3c(-c4cccc(C(N)=O)c4)ccnc3O2)cc1 (centres undefined),x,x,n,n,x
NC(c1csc(NC(=O)Nc2ccc(OC(F)(F)F)cc2)n1)C1CCCCC1 (centres undefined),x,x,47,n,x
O=C(O)Cc1c(C(=O)O)[nH]c2ccc(C(=O)O)cc12,n,n,n,n,n
COC(=O)C(Cc1ccc(OC(=O)c2ccccc2Cl)cc1)N1Cc2ccccc2C1=O (centres undefined),n,n,n,59,n
O=C(O)c1cc(Cl)ccc1-c1ccc(/C=C/c2cc(C(F)(F)F)[nH]c(=O)n2)o1,n,n,67,n,n
CC1=C(C(=O)Nc2cccc(C(=O)N3CCN(c4cccc(C(F)(F)F)c4)CC3)c2)SCCO1,n,n,n,56,n
CC(C)c1cc(=O)oc2c3c4c(cc12)CCCN4CCC3,n,n,n,n,n
CCC1(c2ccc(F)cc2)NC(=O)N(CC(=O)N2CCc3ccccc32)C1=O (centres undefined),27,n,68,n,29
CC(=O)c1ccc(NC(=O)CCNC(=O)c2ccc(Cl)cc2)cc1,n,n,n,n,n
COc1ccc(C(=O)Nc2nc(-c3cccs3)cs2)cc1,n,n,n,n,n
COCCOC(=O)c1c(C)nc(SCC(=O)Nc2ccc(OC)cc2)c(C#N)c1-c1ccco1,n,n,n,n,n
CCN(CC)C(=O)Oc1nnc(SC(C)C)n1-c1ccc(Cl)cc1,n,n,n,n,n
CC1(C2CC2)NC(=O)N(CC(=O)N2CCN(S(=O)(=O)c3ccc(F)c(F)c3)CC2)C1=O (centres undefined),n,n,n,n,n
CC(=O)Nc1ccc(S(=O)(=O)N(C)CC(=O)N/N=C/c2cccs2)cc1,n,n,n,n,n
CCc1ccc(OCC(=O)Nc2nnc(-c3ccco3)s2)cc1,n,n,39,n,n
COc1ccc(CNC(=O)Nc2nc(C(N)Cc3ccc(Cl)cc3)cs2)cc1 (centres undefined),x,x,50,66,x
O=C(CCNS(=O)(=O)c1ccccc1)OCc1ccc([N+](=O)[O-])cc1,x,x,n,n,x
OC(COC(c1ccccc1)c1ccccc1)CN1CCc2ccccc2C1 (centres undefined),n,n,n,n,n
C=CCn1cc(/C=C/c2cc[n+](C)cc2)c2ccccc21,n,n,n,n,n
